Measured values: ChEMBL document CHEMBL1137637, “Quinuclidine derivatives as potential antiparasitics” (Antimicrob Agents Chemother, 2007)
Values after ≈ are worked out from the molar mass of the structure shown.

Tests used:
[1] = tested on: L6; assay: Cytotoxicity against rat L6 cells after 72 hrs by resazurin assay; assay type: cell-based; settings: L6, 72 h
Outline: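 L-6 cells seeded at 4 × 10⁴ cells/ml in RPMI 1640 with 10% FBS and 2 mM L-glutamine. After 24 h, medium replaced with serial drug dilution and incubated for 72 h at 37°C in 5% CO2. Resazurin added for 2–4 h, fluorescence read at ex 536/em 588 nm. IC50 from sigmoidal curve. Duplicate, with an independent repeat for actives.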

[2] = tested on: Leishmania amazonensis; assay: Inhibition of sterol biosynthesis in Leishmania mexicana amazonensis promastigotes assessed as reduction in exogenous cholesterol level at 1 uM after 96 hrs by gas-liquid chromatography; assay type: functional; parameters: scale not given: the % may be the effect or the level left
Outline: (§1)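 L. mexicana promastigotes exposed to compound for 96 h. Total lipids extracted and neutral sterols separated from polar lipids by silicic acid column chromatography. Sterols analysed by TLC and by quantitative capillary gas-liquid chromatography with mass spectrometry. Composition expressed as mass % of free sterols, compared with untreated control.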

[3] = tested on: Leishmania amazonensis; assay: Inhibition of sterol biosynthesis in Leishmania mexicana amazonensis promastigotes assessed as reduction in endogenous 5-dehydro episterol level at 1 uM after 96 hrs by gas-liquid chromatography; assay type: functional; parameters: scale not given: the % may be the effect or the level left; outline: as §1
[4] = tested on: Leishmania amazonensis; assay: Antileishmanial activity against Leishmania mexicana amazonensis promastigotes by trypan blue exclusion method; assay type: functional, organism-based
Outline: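 L. mexicana amazonensis promastigotes cultured in liver infusion-tryptose medium with lactalbumin and 10% FCS at 26°C, unagitated. Cultures started at 2 × 10⁶ cells/ml and drug added at 0.5–1 × 10⁷ cells/ml. Density counted by electronic particle counter and hemocytometer. Viability by trypan blue exclusion. Triplicate growth experiments.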

[5] = tested on: Leishmania donovani; assay: Antileishmanial activity against Leishmania donovani MHOM/ET/67/L82 axenic amastigotes after 72 hrs by resazurin assay; assay type: functional, organism-based; settings: MHOM/ET/67/L82, 72 h
Outline: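 L. donovani MHOM/ET/67/L82 amastigotes grown axenically at 37°C in synthetic minimal medium at pH 5.4 with 10% heat-inactivated FBS under 5% CO2. 1 × 10⁵ amastigotes per well with seven threefold dilutions, 30 to 0.041 μg/ml. After 72 h, resazurin added for 2–4 h more. Fluorescence read at ex 536/em 588 nm. IC50 taken from sigmoidal curve. Run in duplicate, with an independent repeat for actives.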

[6] = molecular target: T1, Farnesyltransferase, putative (Leishmania major, UniProt Q4Q5W4); assay: Inhibition of Leishmania major recombinant squalene synthase expressed in Escherichia coli by liquid scintillation counter
T1 sequence (Q4Q5W4 whole entry): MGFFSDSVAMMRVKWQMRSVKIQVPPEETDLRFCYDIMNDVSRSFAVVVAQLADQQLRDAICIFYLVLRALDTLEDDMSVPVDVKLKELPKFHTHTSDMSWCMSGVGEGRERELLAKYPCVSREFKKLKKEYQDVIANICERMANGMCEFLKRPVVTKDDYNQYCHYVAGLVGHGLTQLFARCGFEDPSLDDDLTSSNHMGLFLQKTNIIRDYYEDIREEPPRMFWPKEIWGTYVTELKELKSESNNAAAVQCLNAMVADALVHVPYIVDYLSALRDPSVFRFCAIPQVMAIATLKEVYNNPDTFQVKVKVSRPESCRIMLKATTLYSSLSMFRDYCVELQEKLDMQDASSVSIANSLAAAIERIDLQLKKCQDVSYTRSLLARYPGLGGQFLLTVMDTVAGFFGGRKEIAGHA
Outline: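 Soluble E. coli extract expressing L. major SQS truncated by 16 N-terminal and 40 C-terminal residues. Buffer: 50 mM phosphate pH 7.4, 20 mM MgCl2, 5 mM CHAPS, 1% Tween 80, 10 mM DTT, BSA, 0.25 mM NADPH, and a glucose-6-phosphate/G6PDH regenerating system. Substrate 0.5 μM radiolabelled farnesyl pyrophosphate. Squalene band counted by scintillation. IC50 from hyperbolic plot of five concentrations in duplicate, usually run twice.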

[7] = tested on: Plasmodium falciparum; assay: Antiplasmodial activity after 48 hrs against chloroquine and pyrimethamine-resistant Plasmodium falciparum K1 in human erythrocytes by [3H]hypoxanthine uptake; assay type: functional, organism-based
Outline: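 P. falciparum K1 in human red cells in RPMI 1640 with 5% Albumax, exposed to serial drug dilutions. Incubated 48 h at 37°C under reduced oxygen, then 0.5 μCi [³H]hypoxanthine per well for 24 h more. Cells harvested onto glass-fibre filters and counted by scintillation. Result expressed as % of untreated control, with IC50 from sigmoidal curve. Duplicate, plus an independent repeat for actives.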

[8] = molecular target: T2, Squalene synthase (Homo sapiens, UniProt P37268); assay: Inhibition of human recombinant squalene synthase expressed in Escherichia coli BL21(DE3 pLysS) up to 1 uM by liquid scintillation counter
T2 sequence (P37268 whole entry): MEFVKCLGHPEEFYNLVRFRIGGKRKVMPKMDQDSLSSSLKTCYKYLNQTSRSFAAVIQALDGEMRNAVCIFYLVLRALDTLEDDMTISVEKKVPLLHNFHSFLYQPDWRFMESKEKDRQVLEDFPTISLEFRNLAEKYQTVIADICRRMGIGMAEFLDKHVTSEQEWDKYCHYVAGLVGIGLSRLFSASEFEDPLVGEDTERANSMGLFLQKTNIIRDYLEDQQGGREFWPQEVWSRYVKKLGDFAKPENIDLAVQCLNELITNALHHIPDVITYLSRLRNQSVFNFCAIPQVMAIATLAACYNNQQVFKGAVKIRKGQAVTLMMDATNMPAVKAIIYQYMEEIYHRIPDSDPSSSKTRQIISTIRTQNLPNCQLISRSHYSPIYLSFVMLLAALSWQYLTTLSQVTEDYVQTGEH
Outline: (§2)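 Human SQS in extracts of E. coli BL21(DE3 pLysS) carrying pHSS16, assayed under the same conditions as the L. major enzyme. Buffer: phosphate pH 7.4, MgCl2, CHAPS, Tween 80, DTT, BSA, and NADPH with a regenerating system. Substrate 0.5 μM radiolabelled farnesyl pyrophosphate. Squalene band radioactivity counted by scintillation.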

[9] = tested on: Trypanosoma cruzi; assay: Antitrypanosomal activity against trypomastigotes of Trypanosoma cruzi Tulahuen C2C4 containing lacZ gene in rat L6 cells after 4 days by chlorophenol red-beta-D-galactopyranoside/Nonidet assay; assay type: functional, organism-based; settings: Tulahuen C2C4, L6, 96 h
Outline: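 L-6 rat myoblasts seeded at 2,000 cells/well in RPMI 1640 with 10% FBS and 2 mM L-glutamine. After 24 h, 5,000 T. cruzi Tulahuen C2C4 lacZ trypomastigotes added with serial drug dilution. Incubated at 37°C in 5% CO2 for 4 days. CPRG/Nonidet substrate added and colour read at 540 nm after 2–4 h. IC50 from sigmoidal curve. Duplicate determinations.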

[10] = tested on: Trypanosoma brucei rhodesiense; assay: Trypanocidal activity against Trypanosoma brucei rhodesiense STIB 900 bloodstream form after 72 hrs by resazurin assay; assay type: functional, organism-based; settings: STIB 900, 72 h
Outline: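 T. b. rhodesiense STIB 900 bloodstream forms in MEM with 2-mercaptoethanol and 15% heat-inactivated horse serum, with serial drug dilutions. Incubated 72 h at 37°C in 5% CO2. Resazurin added for 2–4 h more, fluorescence read at ex 536/em 588 nm. IC50 from sigmoidal curve. Duplicate, with an independent repeat for actives.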

[11] = tested on: Leishmania amazonensis; assay: Inhibition of sterol biosynthesis in Leishmania mexicana amazonensis promastigotes assessed as reduction in endogenous episterol level at 1 uM after 96 hrs by gas-liquid chromatography; assay type: functional; parameters: scale not given: the % may be the effect or the level left; outline: as §1
[12] = tested on: Leishmania amazonensis; assay: Inhibition of sterol biosynthesis in Leishmania mexicana amazonensis promastigotes assessed as reduction in endogenous cholesta-5,7,24-trien-3beta-ol level at 1 uM after 96 hrs by gas-liquid chromatography; assay type: functional; parameters: scale not given: the % may be the effect or the level left; outline: as §1
[13] = tested on: Leishmania amazonensis; assay: Inhibition of sterol biosynthesis in Leishmania mexicana amazonensis promastigotes assessed as reduction in exogenous cholesterol level at 0.3 uM after 96 hrs by gas-liquid chromatography; assay type: functional; parameters: scale not given: the % may be the effect or the level left
Outline: (§3)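 Promastigotes grown in liver infusion-tryptose medium with lactalbumin and 10% fetal calf serum at 26°C, static; drug added at 0.5 × 10⁷ to 1 × 10⁷ cells/ml and cells exposed for 96 h. Total lipids extracted; neutral lipids separated from polar lipids by silicic acid column chromatography; free sterols quantified by capillary gas-liquid chromatography and mass spectrometry as mass % of total sterols.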

[14] = tested on: Leishmania amazonensis; assay: Inhibition of sterol biosynthesis in Leishmania mexicana amazonensis promastigotes assessed as reduction in endogenous episterol level at 0.3 uM after 96 hrs by gas-liquid chromatography; assay type: functional; parameters: scale not given: the % may be the effect or the level left; outline: as §3
[15] = tested on: Leishmania amazonensis; assay: Inhibition of sterol biosynthesis in Leishmania mexicana amazonensis promastigotes assessed as reduction in endogenous 5-dehydro episterol level at 0.1 uM after 96 hrs by gas-liquid chromatography; assay type: functional; parameters: scale not given: the % may be the effect or the level left; outline: as §1
[16] = tested on: Leishmania amazonensis; assay: Inhibition of sterol biosynthesis in Leishmania mexicana amazonensis promastigotes assessed as reduction in endogenous 5-dehydro episterol level at 0.3 uM after 96 hrs by gas-liquid chromatography; assay type: functional; parameters: scale not given: the % may be the effect or the level left; outline: as §3
[17] = tested on: Leishmania amazonensis; assay: Inhibition of sterol biosynthesis in Leishmania mexicana amazonensis promastigotes assessed as reduction in endogenous episterol level at 0.1 uM after 96 hrs by gas-liquid chromatography; assay type: functional; parameters: scale not given: the % may be the effect or the level left; outline: as §1
[18] = molecular target: T2, Squalene synthase; assay: Inhibition of human recombinant squalene synthase expressed in Escherichia coli BL21(DE3 pLysS) by liquid scintillation counter; outline: as §2
[19] = tested on: Leishmania amazonensis; assay: Inhibition of sterol biosynthesis in Leishmania mexicana amazonensis promastigotes assessed as reduction in exogenous cholesterol level at 0.1 uM after 96 hrs by gas-liquid chromatography; assay type: functional; parameters: scale not given: the % may be the effect or the level left; outline: as §1
[20] = tested on: Leishmania amazonensis; assay: Inhibition of sterol biosynthesis in Leishmania mexicana amazonensis promastigotes assessed as reduction in endogenous episterol level at 10 uM after 96 hrs by gas-liquid chromatography; assay type: functional; parameters: scale not given: the % may be the effect or the level left; outline: as §1
[21] = tested on: Leishmania amazonensis; assay: Inhibition of sterol biosynthesis in Leishmania mexicana amazonensis promastigotes assessed as reduction in endogenous episterol level at 3 uM after 96 hrs by gas-liquid chromatography; assay type: functional; parameters: scale not given: the % may be the effect or the level left; outline: as §1
[22] = tested on: Leishmania amazonensis; assay: Inhibition of sterol biosynthesis in Leishmania mexicana amazonensis promastigotes assessed as reduction in exogenous cholesterol level at 10 uM after 96 hrs by gas-liquid chromatography; assay type: functional; parameters: scale not given: the % may be the effect or the level left; outline: as §1
[23] = tested on: Leishmania amazonensis; assay: Inhibition of sterol biosynthesis in Leishmania mexicana amazonensis promastigotes assessed as reduction in endogenous 5-dehydro episterol level at 10 uM after 96 hrs by gas-liquid chromatography; assay type: functional; parameters: scale not given: the % may be the effect or the level left; outline: as §1
[24] = tested on: Leishmania amazonensis; assay: Inhibition of sterol biosynthesis in Leishmania mexicana amazonensis promastigotes assessed as reduction in endogenous 5-dehydro episterol level at 3 uM after 96 hrs by gas-liquid chromatography; assay type: functional; parameters: scale not given: the % may be the effect or the level left; outline: as §1
[25] = tested on: Leishmania amazonensis; assay: Inhibition of sterol biosynthesis in Leishmania mexicana amazonensis promastigotes assessed as reduction in exogenous cholesterol level at 3 uM after 96 hrs by gas-liquid chromatography; assay type: functional; parameters: scale not given: the % may be the effect or the level left; outline: as §1

Structure (SMILES): c1ccc(-c2ccc(CC3CN4CCC3CC4)cc2)cc1 (stereo not given)
- IC50 [1]: 20.5 µM
- Activity [2]: 51.1%
- Activity [3]: 30.3%
- MIC [4]: 1 µM (≈ 0.277 µg/mL)
- IC50 [5]: > 108 µM
- IC50 [6]: > 1 µM
- IC50 [7]: 2.8 µM
- IC50 [8]: Not Active
- IC50 [9]: 4.7 µM
- IC50 [10]: 0.7 µM
- Activity [11]: 8.2%
- Activity [12]: 10.4%

Structure (SMILES): C1=C(c2ccc(OCc3ccccc3)cc2)C2CCN1CC2
- Activity [13]: 52.9%
- IC50 [1]: 47.2 µM
- Activity [14]: 22.9%
- MIC [4]: 0.3 µM (≈ 0.0874 µg/mL)
- IC50 [5]: 1.1 µM
- IC50 [6]: 0.1 µM
- IC50 [7]: 4.8 µM
- IC50 [9]: 3.1 µM
- Activity [15]: 53%
- IC50 [10]: 1.1 µM
- Activity [16]: 24.2%
- Activity [17]: 15.4%
- IC50 [18]: 0.25 µM
- Activity [19]: 31.6%

Structure (SMILES): CCOC(=O)Cc1ccc(C#CC2(O)CN3CCC2CC3)cc1 (stereo not given)
- Activity [20]: 18.8%
- IC50 [1]: > 287 µM
- MIC [4]: 10 µM (≈ 3.13 µg/mL)
- IC50 [5]: 17.3 µM
- Activity [21]: 23%
- Activity [22]: 62.3%
- Activity [23]: 18.9%
- IC50 [6]: 0.97 µM
- IC50 [7]: 10 µM
- IC50 [9]: 25.6 µM
- IC50 [10]: 258 µM
- Activity [24]: 48.6%
- IC50 [18]: 0.66 µM
- Activity [25]: 28.4%
